Assay outcomes: PubChem BioAssay, several laboratories
S1P4 ag – S1P4 receptor agonists, primary screen, cell-based; Sphingosine 1-phosphate receptor 4 (Homo sapiens), O95977; S1P4-expressing cell line, agonist reporter assay; activation, % at 4.98 µM; hit rate 0.35% among 220,000; AID 1509, 2009; in the data active = activation above about 11%;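 note: 0% = DMSO vehicle and 100% = reference agonist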
Target sequence (O95977 whole entry, looked up): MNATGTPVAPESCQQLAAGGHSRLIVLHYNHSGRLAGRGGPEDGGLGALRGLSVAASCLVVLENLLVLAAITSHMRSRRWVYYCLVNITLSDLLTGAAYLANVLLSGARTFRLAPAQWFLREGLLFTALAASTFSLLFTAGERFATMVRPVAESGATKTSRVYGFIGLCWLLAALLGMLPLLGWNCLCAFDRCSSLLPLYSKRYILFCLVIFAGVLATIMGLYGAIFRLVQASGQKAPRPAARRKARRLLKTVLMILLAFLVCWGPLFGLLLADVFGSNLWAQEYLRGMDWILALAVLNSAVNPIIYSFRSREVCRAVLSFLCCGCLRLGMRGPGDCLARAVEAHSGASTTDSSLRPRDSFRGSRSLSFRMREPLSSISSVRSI
Dynein cargo inh – inhibitors of GR-EGFP nuclear translocation, primary screen, dynein cargo transport inhibitor project, imaging, high-content, 3617.4 mouse cells. AID 1381, 2008. z-score, hits read low. hit rate 0.47% among 220,000. test concentration mostly 20 µM; stimulated with dexamethasone, 1 µM; active compounds read low;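 active = plate z-score of nuclear minus cytoplasmic receptor signal below a set negative limit, without overly bright fluorescence or cell loss, cut at about -3.5 in these data, passing the limit was not always enough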;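 note: z-score of nuclear minus cytoplasmic ring GR-EGFP intensity difference per well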
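Buffer or medium – tet-free medium with charcoal-stripped serum · Signal – automated 10x imaging of fixed Hoechst-stained cells · Also added – dexamethasone agonist, 1.0 µM final, for 30 min · Incubation – induction 48 h, compound 1 h, agonist 30 min · Read-out – GR-EGFP nuclear translocation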
Tb hexokinase – Trypanosoma brucei hexokinase 1 inhibitors, primary screen, biochemical, G6PDH-coupled NADH absorbance, MLSCN library | hit rate 0.11% among 220,000 | hexokinase 1 [Trypanosoma brucei] | inhibition, % at 10 µM | recombinant TbHK1, G6PDH-coupled NADH A340;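 active = inhibition of 50% or more in the single-dose primary screen; inactive = inhibition below 50%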
L929 necroptosis – inhibitors of zVAD-triggered necroptosis, primary screen, L929 cells; hit rate 0.38% among 220,000; L929 zVAD necroptosis rescue, ATP luminescence, 24 h; with zVAD 60 µM; viability rescue, % at 10 µM;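 active = activation, scaled between plate controls, above about 75%, limit read from the data; inactive = activation under that limit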;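 note: 0% = zVAD with DMSO and 100% = DMSO alone without zVAD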
S1P4 antag – S1P4 receptor antagonists, primary screen, cell-based. inhibition, % at 4.98 µM. AID 1510, 2009. Sphingosine 1-phosphate receptor 4 (Homo sapiens), O95977. S1P4-expressing cells, antagonist mode, reporter read-out. hit rate 0.26% among 220,000; in the data active = inhibition above about 29%;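 note: 0% = wells stimulated with agonist and 100% = vehicle wells without agonist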
TNF death inh – inhibitors of TNF-alpha triggered necroptosis, primary screen, cell-based, Jurkat FADD-/-, single concentration; activation (protection from cell death), % at 10 µM; Jurkat FADD-/- TNF necroptosis rescue, ATP luminescence, 24 h; 0 = TNF only, 100 = no-TNF cells; hit rate 0.068% among 220,000;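 active = activation, meaning protection from cell death, of at least 50% relative to plate controls; inactive = activation below 50%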;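 note: necroptosis triggered by 40 ng/mL TNF-alpha added together with compound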
Dynein confirm – dynein cargo transport inhibitors, GR-EGFP translocation, confirmation, imaging, high-content imaging, GR-EGFP cells; shares compounds with Dynein cargo inh; 3617.4 GR-EGFP nuclear translocation imaging, dexamethasone-induced; calls only at 20 µM; hit rate 69% among 1,000;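 active = inhibition of receptor movement into the nucleus at or above a set limit in both runs, with normal cell brightness and cell count; inconclusive = limit reached in only one run, brightness and count normal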;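 note: dexamethasone at 1 µM final in well for 30 min; nuclear minus cytoplasmic GR-EGFP mean intensity difference in channel 2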
Starred values were filed as active, the others as inactive; i = inactive; u = inconclusive; x = no result given; + = active, no number. This is a sample that favours compounds with a hit; in the whole collection about 1.5% have one here.

SMILES	S1P4 ag	Dynein cargo inh	Tb hexokinase	L929 necroptosis	S1P4 antag	TNF death inh	Dynein confirm
CCCOc1ccc(Oc2nc(-c3ccncc3)nc3ccccc23)cc1	-3	0.35	-5	8	2	5	x
COc1ccc(C(C(=O)NC2CCCCC2)N(C(=O)CCl)c2cccc(Cl)c2)cc1 (configuration not stated)	3	-3.9*	4	1	-16	-15	+
COc1ccc(C2C(C#N)=C(N)Oc3c2sc2nc(C)cc(C)c32)cc1 (configuration not stated)	-3	-3.9*	-22	4	17	-22	i
CCOC(=O)C1=C(SCC)c2cc3c(n2C1=O)CCCC3	0	-3.6*	-11	0	-13	-9	+
Cc1c(Nc2cc(N3CCOCC3)c3nonc3c2[N+](=O)[O-])c(=O)n(-c2ccccc2)n1C	-3	0.85	-5	0	1	0	x
Cc1ccc(N2C(=O)CC(N3CCc4ccccc43)C2=O)cc1Cl (configuration not stated)	-3	0.0087	2	2	6	0	x
COc1ccc(-c2nnn(CC(=O)N(CCCO)C(C(=O)NC3CCCC3)c3ccncc3)n2)cc1 (configuration not stated)	2	0.2	10	-1	-17	0	x
CC1CC(C)CN(c2ccc([N+](=O)[O-])nc2)C1 (configuration not stated)	0	-0.024	0	0	-1	0	x
COc1cc(C(=O)Nc2ccncc2)cc(OC)c1OC	2	-0.43	0	0	-4	-1	x
CCCSc1cc(NCCOC(=O)CCC)c([N+](=O)[O-])c2nonc12	1	-4.9*	-4	0	-10	-7	+
COc1cccc(Nc2ncccc2C(=O)NCc2ccccc2)c1	-2	-9.6	-3	0	12	-3	i
CN(Cc1ccc(Cl)s1)C(=O)CCl	1	-5.7*	-3	5	15	-15	+
COc1ccccc1/C=N/NC(=O)Cn1cnc([N+](=O)[O-])n1	-1	-0.9	-14	2	-15	0	x
Nc1nc(CCl)nc(Nc2ccc3ccccc3c2)n1	3	-4.3*	-17	1	26	-32	+
O=C(CN1CCN(c2ccccc2)CC1)N1N=CCC1c1ccccc1 (configuration not stated)	-2	0.34	-1	0	-4	39	x
O=C(COC(=O)C1CC1)Nc1ccc2c(c1)OCO2	-1	0.056	11	0	-11	0	x
CCn1c(=O)cc(C(=O)OC)sc1=Nc1ccc(F)c(F)c1	-1	-3.9*	-11	-1	-1	-8	+
CC(C)N1C/C(=C/c2ccsc2)C(=O)/C(=C/c2ccsc2)C1	-1	-3.8*	-23	0	8	-5	+
Cc1ccc(N2C(=N)/C(=C3/Nc4ccccc4S3)C(c3ccccc3)C2=O)cc1 (configuration not stated)	0	-3.6*	-9	-1	-12	-4	+
Cc1ccc(Cn2nnnc2CN2CCC(O)(c3cccnc3)CC2)cc1	-1	-0.61	-3	0	-7	1	x
CCC1Oc2nc(SC)nnc2-c2ccccc2N1C(=O)c1ccccc1 (configuration not stated)	-2	1.1	-10	1	10	-3	x
N=c1n(Cc2ccccc2)c2ccccc2n1CC(O)COc1ccc(Cl)cc1Cl (configuration not stated)	-1	-3.8*	26	-3	-6	-15	i
CN1C(=O)C(O)(CC(=O)/C=C\c2ccc3c(c2)OCO3)c2ccccc21 (configuration not stated)	0	-4.6*	-30	6	4	4	+
COCc1cc(S(=O)c2ccc(Cl)cc2)nc(C)n1 (configuration not stated)	0	-4.5*	0	-1	12	-9	+
CNc1ccc(/C=C2\CSc3ccccc3C2=O)cc1[N+](=O)[O-]	1	-4*	5	0	-19	-9	i
SMILES	S1P4 ag	Dynein cargo inh	Tb hexokinase	L929 necroptosis	S1P4 antag	TNF death inh	Dynein confirm
CC1=NN(c2cccc(C(=O)O)c2)C(=O)/C1=C\C=C/c1ccccc1	1	-5.6*	-4	54	-11	36	+
COC(=O)C1=C(C(=O)OC)[C@@H]2N(C)c3ccc(OC)cc3[C@@]23C[C@@H](C(=O)OC)N(S(=O)(=O)c2ccc(OC)cc2)C3=N1	x	2.3	-26	-1	x	-2	x
CCOC(=O)CSC1=NC(=O)/C(=C/c2ccc(Br)cc2)S1	-2	-4.3*	-2	1	15	-12	+
Cc1cc(C(=O)CN2C(=O)NC3(CCCC3)C2=O)c(C)n1-c1ccc2c(c1)OCO2	1	-0.7	-5	0	-2	2	x
O=C(CN(Cc1ccco1)S(=O)(=O)c1ccccc1)N/N=C/c1ccccc1C(=O)O	-1	0.79	-5	-1	-20	0	x
O=C(O)c1ccc(/C=N/Nc2cccc(C(F)(F)F)c2)cc1	1	-0.36	-18	3	5	-1	x
Cc1ccc(C(C)C)c(OCC(=O)NN=C(CCl)CCl)c1	-1	-4.6*	-10	0	-8	-20	+
c1ccc(-n2cnc3ccccc32)cc1	2	-0.17	-2	75	-21	1	x
O=[N+]([O-])c1ccc(/C=C/C2=NN(c3ccccc3)C(c3ccco3)C2)cc1 (configuration not stated)	-1	-5.5	2	0	4	-2	x
COC(=O)c1cc([N+](=O)[O-])c(-n2ccnc2)c([N+](=O)[O-])c1	-1	-3.5*	31	0	-21	-2	+
CCn1c(SCC(=O)N2CCOCC2)nc2oc3c(Cl)cc(Cl)cc3c(=O)c2c1=O	0	-3.5*	-13	3	-5	4	+
O=C(CCSc1ccccn1)c1ccccc1	1	-4*	-11	0	-8	1	i
